Screens (PubChem BioAssay)
Rows were chosen to be rich in hits. Some 2.3% of all compounds tested hit in one or more screens of this group.
MCL1-BIM inh: inhibitors of MCL1 binding to BIM-BH3, primary screen, biochemical, fluorescence polarization; GST-MCL1 / FITC-Bim-BH3 fluorescence polarization; Induced myeloid leukemia cell differentiation protein Mcl-1 (Homo sapiens), Q07820; 320,000 tested, 0.68% active; AID 2057, 2009; inhibition, % at 10.9 µM;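 active means inhibition above the mean inhibition of all tested compounds plus 3 SD, set per campaign, cut at about 40% in these data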;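 further: 0% = DMSO wells and 100% = unlabeled Bim-BH3 peptide control; higher means more loss of mP so more displacement of Bim peptide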
Target sequence (Q07820 whole entry, looked up): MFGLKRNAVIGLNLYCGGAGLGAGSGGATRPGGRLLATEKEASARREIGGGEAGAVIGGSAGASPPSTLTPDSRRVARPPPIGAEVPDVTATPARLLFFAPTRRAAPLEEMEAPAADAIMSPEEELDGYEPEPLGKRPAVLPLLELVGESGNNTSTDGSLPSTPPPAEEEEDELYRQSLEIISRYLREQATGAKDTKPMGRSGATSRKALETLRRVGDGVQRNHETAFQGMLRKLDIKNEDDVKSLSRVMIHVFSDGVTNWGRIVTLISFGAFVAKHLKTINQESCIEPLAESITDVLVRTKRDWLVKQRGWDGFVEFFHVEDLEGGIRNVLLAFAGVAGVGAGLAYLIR
Pemphigus Ab inh: inhibitors of pemphigus antibody binding to DSG3, primary screen, biochemical, bead-based, flow cytometry, scFv-GFP; 310,000 tested, 0.48% active; DSG3-coupled beads, scFv-anti-DSG3-GFP binding; active compounds read low; Desmoglein-3 (Homo sapiens), P32926; binding (percent of control), % at 10 µM;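 active means binding more than 3 SD below its plate's average and above zero; inconclusive means below that plate limit but binding exactly zero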;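 further: hits lower antibody fragment binding to DSG3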
Bim-Mcl-1: inhibitors of Bim peptide binding to Mcl-1, primary screen, biochemical, bead-based flow cytometry, multiplex; Induced myeloid leukemia cell differentiation protein Mcl-1 (Homo sapiens), Q07820; Bim peptide-Mcl-1 binding; inhibition, % at 10 µM; 190,000 tested, 0.1% active; in the data active means inhibition above about 40%;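 further: 0% = no compound tracer wells and 100% = peptide blocker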
Mcl1-Bid inh: Mcl-1/Bid binding inhibitors, primary screen, biochemical, TR-FRET, 1536-well; 220,000 tested, 0.97% active; AID 1021, 2008; inhibition, % at 21.7 µM; Induced myeloid leukemia cell differentiation protein Mcl-1 (Homo sapiens), Q07820; TR-FRET Mcl-1/Bid-Dy647 peptide binding;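 active means compounds that cut the binding signal by more than half at the single screening dose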;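 further: His-tagged Mcl-1 with europium anti-His antibody binding Bid BH3 peptide; 0% = Mcl-1 plus peptide wells and 100% = peptide-only wells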
T cell HTS: modulators of CD8 T cell-vesicle binding, primary screen, mouse 2C CD8+ T cells, flow cytometry; 2C CD8+ T cell-vesicle binding; active compounds read low; response (vesicle binding), % at 7 µM; 330,000 tested, 0.068% active; AID 2052, 2009;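 active means response, share of CD8 T cells binding vesicles, and their 90th percentile fluorescence all below set limits, cut at about 80% in these data, passing the limit was not always enough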;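 further: values below 100% mean blocked vesicle binding to the CD8+ T cells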
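Material: 2C TCR transgenic mouse naive CD8+ T cells, MACS-purified. Also added: QL9-charged Drosophila Ld/ICAM-1/B7-1 vesicles. Timing: binding 1.5 h at 37 °C. Measured by: high-throughput flow cytometry with anti-B7-1 and anti-CD8 staining. Read-out: percent CD8+ FL2 mean versus row control. Controls: Unloaded micro-vesicles (low), QL9 vesicles with 0.7% DMSO (high).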
Mcl1 Noxa PPI: Mcl-1/Noxa binding inhibitors, primary screen, biochemical, TR-FRET, 1536-well. inhibition, % at 21.7 µM. Induced myeloid leukemia cell differentiation protein Mcl-1 (Homo sapiens), Q07820. 220,000 tested, 1.5% active. TR-FRET Mcl-1/Noxa peptide binding, 2 h;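 active means compounds that cut the protein-peptide binding signal by more than 50% relative to plate controls in a single-dose test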;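 further: His-tagged Mcl-1 with rhodamine Noxa BH3 peptide and terbium anti-His antibody; 0% = Mcl-1 plus Noxa peptide wells and 100% = peptide-only wells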
Bcl-xL conf: Bcl-xL inhibitors blocking Bim BH3 binding, confirmation, counter-screen for MCL1 inhibitor project, biochemical, fluorescence polarization; GST-Bcl-xL / FITC-Bim BH3 peptide FP binding; 1,700 tested, 54% active; AID 2166, 2009; inhibition, % at 10.9 µM; shares compounds with MCL1-BIM inh;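 active means inhibition above a cutoff equal to the mean inhibition of all tested compounds plus 3 SD, cut at about 30% in these data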;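 further: 0% = DMSO wells and 100% = unlabeled Bim BH3 control peptide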
Target sequence (Q07817 whole entry, looked up): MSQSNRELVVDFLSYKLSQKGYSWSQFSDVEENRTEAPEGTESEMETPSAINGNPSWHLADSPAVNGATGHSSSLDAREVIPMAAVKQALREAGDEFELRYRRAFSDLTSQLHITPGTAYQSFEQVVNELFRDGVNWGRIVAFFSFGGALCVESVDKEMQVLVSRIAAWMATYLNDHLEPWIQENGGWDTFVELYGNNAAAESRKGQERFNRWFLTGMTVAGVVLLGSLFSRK
MCL1 inh confirm: inhibitors of MCL1 binding to BIM-BH3, confirmation, biochemical, fluorescence polarization, triplicate | GST-MCL1 / FITC-Bim-BH3 fluorescence polarization | 1,700 tested, 61% active | inhibition, % at 10.9 µM | shares compounds with MCL1-BIM inh | AID 2168, 2009;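 active means inhibition above the average of all tested compounds plus 3 SD, cut at about 40% in these data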;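 further: 0% = DMSO wells and 100% = unlabeled Bim-BH3 control peptide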
* = called active by the depositor; i = inactive; ? = inconclusive; . = not tested or not shown; + = active, no number.

SMILES	MCL1-BIM inh	Pemphigus Ab inh	Bim-Mcl-1	Mcl1-Bid inh	T cell HTS	Mcl1 Noxa PPI	Bcl-xL conf	MCL1 inh confirm
Cc1cn(C2CC(O)C(CO)O2)c(=O)n(Cc2ccccc2)c1=O (stereo not given)	.	94.3	.	.	.	.	.	.
CCN(CC)c1ccc2c(-c3ccc(S(=O)(=O)O)cc3S(=O)(=O)[O-])c3ccc(=[N+](CC)CC)cc-3oc2c1	+	?	.	.	744.2	.	+	+
CN1c2ccccc2N(C)C1(C)c1ccccc1	65.2*	83.8	1.0	39.4	351.5	79.8*	74.2*	100.7*
CC(C)CCNc1c(-c2cccs2)nc2ccccn12	67.7*	100.9	0.0	-49.0	223.0	18.4	46.0*	69.0*
O=C(O)CN1C(=O)/C(=C\c2cc(Br)ccc2OCc2ccccc2F)SC1=S	45.6*	102.7	.	.	640.4	.	19.8	24.6
CCCCNc1c2c3c(cccc3n(C)c1=O)C(=O)c1ccccc1-2	+	199.1	2.0	-9.7	i	-60.1	178.1*	+
O=C(NC12CC3CC(CC(C3)C1)C2)c1cnccn1	53.2*	88.7	-5.0	-14.2	290.6	11.9	29.4	40.0*
COc1ccccc1C(=O)Oc1ccc2c(c1)O/C(=C\c1ccncc1)C2=O	141.6*	104.5	14.0	8.3	315.5	22.9	31.9*	52.4*
COC(=O)Cn1cnc2ccccc2c1=O	-2.9	94.8	0.0	-7.7	282.6	14.6	.	.
C=CCn1c(=O)[nH]c2nc3cc(N=CN(C)C)c(C)cc3nc2c1=O	+	105.1	.	-13.2	106.7	-173.8	185.6*	+
CC(C)Oc1ccc(S(=O)(=O)N2CCOCC2)cc1NC(=O)CCCSc1ccccc1	.	106.6	.	.	.	.	.	.
CCOc1ccc2noc3c2c1C(=O)c1ccccc1-3	174.2*	122.5	0.0	-6.5	703.9	42.9	145.9*	170.8*
CCNc1c2c3c(cccc3n(C)c1=O)C(=O)c1ccccc1-2	+	.	9.0	-12.8	302.2	-134.1	+	+
Cc1cc(C)c[n+](-c2[nH]c(=O)sc2/C=N/NC([S-])=Nc2ccccc2)c1	167.4*	113.9	-7.0	-54.5	0.0	12.9	60.7*	59.6*
O=C(NCc1cccnc1)/C(=C\c1ccc(-c2cccc(Cl)c2)o1)S(=O)(=O)c1ccccc1	-4.5	129.2	-7.0	49.4	626.8	47.2	.	.
N#Cc1c(SCC(=O)Nc2nc3ccc(Br)cc3s2)sc2c(O)cc(=O)[nH]c12	47.8*	35.8	.	.	180.4	.	22.8	54.1*
CCOC(=O)N1CCN(C(=O)CSc2ccc3nnc(CCNC(=O)c4ccccc4)n3n2)CC1	6.2	94.7	0.0	-3.0	222.9	3.4	.	.
CC(=O)c1ccc(N2CCN(C(=O)CN3C(=O)NC4(CCCCC4)C3=O)CC2)c(F)c1	7.7	.	.	.	274.5	.	.	.
COc1cc2[nH]c(C(=O)NCc3ccccc3)cc2c(OC)c1OC	-2.1	105.9	.	.	211.5	.	.	.
Cc1cc[n+](-c2[nH]c(=O)sc2/C=N/NC([S-])=Nc2ccccc2)cc1	163.8*	100.7	-6.0	-63.9	276.5	10.0	128.2*	128.4*
CC(C)CCN1C(=O)c2cccc3c(N)ccc(c23)C1=O	+	108.4	.	.	601.7	.	145.4*	164.3*
O=C(COC(=O)c1ccccc1)NCc1ccco1	14.8	91.2	0.0	-18.4	214.9	42.9	.	.
O=C1/C(=C\c2cc(Br)cc(Br)c2O)SC(=S)N1Cc1ccccc1	50.6*	89.1	.	.	194.2	.	23.8	48.8*
COc1ccc(N=Nc2nc3ccc(Br)cc3n2C)cc1	+	?	0.0	-3.3	398.2	19.6	88.1*	115.8*
O=C1c2ccccc2C(=O)N1CCCOCc1c[nH]c(=O)[nH]c1=O	8.0	94.8	-4.0	4.5	187.9	-10.9	.	.
SMILES	MCL1-BIM inh	Pemphigus Ab inh	Bim-Mcl-1	Mcl1-Bid inh	T cell HTS	Mcl1 Noxa PPI	Bcl-xL conf	MCL1 inh confirm
Cc1cc(C(=O)CSc2nnc(N)s2)c(C)n1Cc1ccco1	9.1	97.2	2.0	-26.7	401.3	19.6	.	.
CCn1c(SCC(=O)c2ccc(O)c(O)c2)nnc1-c1ccccc1OC	44.8*	102.8	1.0	-81.3	245.3	8.4	13.9	40.8*
COc1ccc(NC(=O)c2cccc(-c3ccc(O)cc3)c2)cn1	179.5*	105.9	.	.	179.1	.	107.3*	132.6*
C=CCNC(=O)[C@H]1N2C(=O)c3ccccc3C2SC1(C)C (stereo not given in full)	5.6	98.4	.	.	319.1	.	.	.
COc1cc([N+](=O)[O-])cc(/C=C2/SC(=S)N(Cc3ccccc3)C2=O)c1O	72.5*	101.7	.	.	272.8	.	69.9*	80.2*
CCC(=O)Oc1ccc2c(c1)O/C(=C\c1ccco1)C2=O	117.9*	94.4	.	-29.6	536.1	-2.9	46.8*	76.1*
Cc1ccccc1Cn1ccc(NC(=O)c2cc3ncc(Br)cn3n2)n1	13.1	90.2	-1.0	-80.6	207.4	20.1	.	.
Cc1ccc(C)c(NC(=O)CN(C)C(=O)c2cccc(-n3cccc3)c2)c1	45.8*	95.2	.	.	297.9	.	9.6	64.0*
COc1ccc(Cn2c(=O)[nH]c3cc(C(=O)NCCCOC(C)C)ccc3c2=O)cc1	5.8	91.8	1.0	-22.2	176.5	-0.6	.	.
CCN1C(=O)c2cccc3c(Cl)ccc(c23)C1=O	4.5	113.6	-4.0	-21.4	112.0	12.1	.	.
O=C(O)CCN1C(=O)/C(=C2\C(=O)N(Cc3ccc(F)cc3)c3ccccc32)SC1=S	18.3	99.9	.	.	230.6	.	.	.
COc1ccc(C2C=C(c3ccccc3)Nc3nnnn32)cc1 (stereo not given)	8.1	97.0	-2.0	-1.1	226.8	-5.2	.	.
COC(=O)CN(c1ccccc1C)S(C)(=O)=O	82.6*	101.5	2.0	-14.8	344.4	-4.4	12.9	9.4
Cc1cccc(N2C(=O)c3cccc4c(N)ccc(c34)C2=O)c1	+	106.5	.	.	233.3	.	197.9*	+
O=C1c2ccccc2CCC12OC2c1ccc([N+](=O)[O-])cc1 (stereo not given)	.	100.1	.	.	.	.	.	.
